Results reported in ChEMBL document CHEMBL1126066, “Biological activities and quantitative structure-activity relationships of spiro[imidazolidine-4,4'(1'H)-quinazoline]-2,2',5(3'H)-triones as aldose reductase inhibitors” (J Med Chem, 1992).
Where “and” joins values, the source holds several entries; their conditions need not be identical. Identical values can stand only once.

What was measured:
Rattus norvegicus [1] = test: In vivo inhibition of polyol accumulation in the sciatic nerve of galactosemic rats, activity is measured as polyol contents; type: functional, organism-based
Procedure, shortened: (§1)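 Male Wistar rats (SIC, 4 weeks old), three per group, had free access to water and a 20% galactose diet containing the compound for 6 days. Galactose-only and standard-diet groups served as controls. Rats were bled under ether anesthesia on day 7. Sciatic nerve polyol was measured by a modified Dvornik assay. % inhibition = (galactose control − treated)/(galactose control − normal) × 100. Student's t-test was used.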

Rattus norvegicus [2] = test: In vivo inhibition of polyol accumulation in the sciatic nerve of galactosemic rats, activity is expressed as percent inhibition of poloyl accumulation.; type: functional; set-up: concentration or dose not given beside the values; procedure, shortened: as §1
Rattus norvegicus [3] = test: Compound was evaluated in vivo for […] at a dose of 90 mg/kg per day.; type: functional, organism-based
Rattus norvegicus [4] = test: Compound was evaluated in vivo for […] at a dose of 15 mg/kg per day.; type: functional, organism-based; settings: Sciatic nerve; procedure, shortened: as §1
Rattus norvegicus [5] = test: Compound was evaluated in vivo for 50% inhibition of enzymatic activity of partially purified AR from male rabbit sciatic nerve at a dose of 90 mg/kg per day.; type: functional, organism-based; procedure, shortened: as §1
Rattus norvegicus [6] = test: Compound was evaluated in vivo for percent inhibition of polyol accumulation at a dose of 3 mg/kg per day.; type: functional
Procedure, shortened: (§2)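 Galactosemic male Wistar rats (4 weeks old, n = 3) received the compound in a 20% galactose diet for 6 days and were killed on day 7. Sciatic nerve or lens polyol was measured by a modified Dvornik assay. Mean % inhibition = (galactose control − treated)/(galactose control − normal control) × 100.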

Rattus norvegicus [7] = test: Compound was evaluated in vivo for inhibition of polyol accumulation in rat at a dose of 15 mg/kg per day.
Rattus norvegicus [8] = test: Compound was evaluated in vivo for polyol content in lens of galactosemic rats at a dose of 3 mg/kg per day.
Rattus norvegicus [9] = test: Compound was evaluated in vivo for 50% inhibition of polyol accumulation in rat sciatic nerve at a dose of 3 mg/kg per day.
Rattus norvegicus [10] = test: Compound was evaluated in vivo for percent inhibition of polyol accumulation at a dose of 15 mg/kg per day; type: functional; procedure, shortened: as §2

SMILES | polyol content (Rattus norvegicus [1]) | Inhibition (Rattus norvegicus [2]) | further results
CN1C(=O)Nc2ccc(OC(=O)/C=C/c3ccccc3)cc2C12NC(=O)NC2=O (stereo not drawn) | 10.4 µmol/g | 29.3% | 
CN1C(=O)Nc2c(N)cc(Cl)cc2C12NC(=O)NC2=O (stereo not drawn) | 7 µmol/g | 44.6% | 
CN1C(=O)Nc2cc([N+](=O)[O-])ccc2C12NC(=O)NC2=O (stereo not drawn) | 10.3 µmol/g | 11.5% | 
Cc1cc2c(cc1Cl)C1(NC(=O)NC1=O)N(C)C(=O)N2 (stereo not drawn) | 6.8 µmol/g | 58% | 
COc1ccc2c(c1)C1(NC(=O)NC1=O)N(C)C(=O)N2 (stereo not drawn) | 10.4 µmol/g | 13.6% | 
CN1C(=O)Nc2cc(Cl)ccc2C12NC(=O)NC2=O (stereo not drawn) | 11.4 µmol/g | 22.3% | 
CN1C(=O)Nc2ccc(OC(=O)c3ccccc3)cc2C12NC(=O)NC2=O (stereo not drawn) | 10.5 µmol/g | 12.3% | 
CN1C(=O)Nc2ccc(Cl)cc2C12NC(=O)NC2=O (stereo not drawn) | 6.7 µmol/g | 68% | 
CN1C(=O)Nc2c([N+](=O)[O-])cc(Cl)cc2C12NC(=O)NC2=O (stereo not drawn) | 8 µmol/g | 29.2% | 
CN1C(=O)Nc2ccc(F)cc2C12NC(=O)NC2=O (stereo not drawn) | 6.7 µmol/g | 58.7% | 
Cc1ccc2c(c1)NC(=O)N(C)C21NC(=O)NC1=O (stereo not drawn) | 8.4 µmol/g | 37.5% | 
O=C1NC(=O)C2(N1)NC(=O)Nc1ccccc12 (stereo not drawn) | 10.7 µmol/g | 15.1% | 
CC(C)CN1C(=O)N(C)C2(NC(=O)NC2=O)c2ccccc21 (stereo not drawn) | 8.1 µmol/g | 27.7% | 
COc1ccc2c(c1)NC(=O)N(C)C21NC(=O)NC1=O (stereo not drawn) | 9.8 µmol/g | 21% | 
CCN1C(=O)Nc2ccccc2C12NC(=O)NC2=O (stereo not drawn) | 9.6 µmol/g | 19.5% | 
NN1C(=O)Nc2ccccc2C12NC(=O)NC2=O (stereo not drawn) | 11.3 µmol/g | 12.2% | 
Cc1cccc2c1C1(NC(=O)NC1=O)N(C)C(=O)N2 (stereo not drawn) | 9.2 µmol/g | 27.5% | 
COc1c(Cl)cc2c(c1Cl)NC(=O)N(C)C21NC(=O)NC1=O (stereo not drawn) | 8.4 µmol/g | 37.5% | 
CN1C(=O)Nc2ccc(Cl)cc2[C@@]12NC(=O)NC2=O | 3.4 µmol/g | 100% | polyol content (Rattus norvegicus [3]): 42.4 µmol/g; polyol content (Rattus norvegicus [4]): 4.8 µmol/g; polyol content (Rattus norvegicus [5]): 2.8 µmol/g; Inhibition (Rattus norvegicus [6]): 23.4% and 0%; polyol content (Rattus norvegicus [7]): 59.2 µmol/g; polyol content (Rattus norvegicus [8]): 58.9 µmol/g; polyol content (Rattus norvegicus [9]): 7.5 µmol/g
CN1C(=O)Nc2ccccc2[C@@]12NC(=O)NC2=O | 8.4 µmol/g | 39% | 
CN1C(=O)Nc2ccc(Br)cc2C12NC(=O)NC2=O (stereo not drawn) | 5.6 µmol/g | 74.7% | 

SMILES | polyol content (Rattus norvegicus [1]) | Inhibition (Rattus norvegicus [2]) | further results
CN1C(=O)Nc2ccc([N+](=O)[O-])c(Cl)c2C12NC(=O)NC2=O (stereo not drawn) | 11.5 µmol/g | 0% | 
CN1C(=O)Nc2cc(Cl)c(Cl)cc2C12NC(=O)NC2=O (stereo not drawn) | 7.5 µmol/g | 52.9% | 
CN1C(=O)N(C)C2(NC(=O)NC2=O)c2ccccc21 (stereo not drawn) | 9.2 µmol/g | 28.4% | 
CN1C(=O)Nc2ccc(F)cc2[C@@]12NC(=O)NC2=O | 6.6 µmol/g | 61% | 
CN1C(=O)Nc2cc(Cl)c([N+](=O)[O-])cc2C12NC(=O)NC2=O (stereo not drawn) | 10.6 µmol/g | 7.7% | 
Cc1ccc2c(c1)C1(NC(=O)NC1=O)N(C)C(=O)N2 (stereo not drawn) | 9 µmol/g | 30.9% | 
CN1C(=O)Nc2cc(N3CCOCC3)c([N+](=O)[O-])cc2C12NC(=O)NC2=O (stereo not drawn) | 10.4 µmol/g | 10.3% | 
CN1C(=O)Nc2c(F)cccc2C12NC(=O)NC2=O (stereo not drawn) | 9.5 µmol/g | 29.9% | 
COc1cc2c(cc1Cl)C1(NC(=O)NC1=O)N(C)C(=O)N2 (stereo not drawn) | 8.3 µmol/g | 24.6% | 
CCOC(=O)c1ccc2c(c1)C1(NC(=O)NC1=O)N(C)C(=O)N2 (stereo not drawn) | 11.1 µmol/g | 22.2% | 
CN1C(=O)Nc2c(Cl)cc(Cl)cc2C12NC(=O)NC2=O (stereo not drawn) | 5.8 µmol/g | 63.1% | 
CN1C(=O)Nc2ccc([N+](=O)[O-])cc2C12NC(=O)NC2=O (stereo not drawn) | 12.1 µmol/g | 15.5% | 
CN1C(=O)Nc2c([N+](=O)[O-])cc([N+](=O)[O-])cc2C12NC(=O)NC2=O (stereo not drawn) | 10.1 µmol/g | 14.1% | 
CN1C(=O)Nc2cc3c(cc2C12NC(=O)NC2=O)OCO3 (stereo not drawn) | 9.2 µmol/g | 28.4% | 
CN1C(=O)Nc2ccc(Cl)cc2[C@]12NC(=O)NC2=O | 10.7 µmol/g | 26.3% | 
CN1C(=O)Nc2c(cc(F)c(F)c2F)C12NC(=O)NC2=O (stereo not drawn) | 9.5 µmol/g | 29.9% | 
CN1C(=O)Nc2ccccc2C12NC(=O)NC2=O (stereo not drawn) | 8.8 µmol/g | 32.5% | 
O=C1NC(=O)[C@@]2(CCOc3ccc(F)cc32)N1 [SORBINIL] |  |  | inhibition in vivo at 15 mg/kg/day (Rattus norvegicus [10]): 90.2%
CN1C(=O)Nc2ccc(F)cc2[C@]12NC(=O)NC2=O | 12.1 µmol/g | 15.5% | 
CN1C(=O)Nc2cccc(Cl)c2C12NC(=O)NC2=O (stereo not drawn) | 11.9 µmol/g | 17.5% | 
